Like-named read-outs stand apart in the source and are kept apart here.
Assays:
[1] = test system: HepG-2; assay: Cytotoxicity assay; assay type: cell-based, Human; details: for IC50: read-out: IC50 HepG-2; for SI (selectivity indices): LO2 vs HepG-2, 48 h
[2] = test system: LO2; assay: Cytotoxicity assay; assay type: cell-based; details: read-out: IC50 LO2
[3] = test system: cyclin A; assay: Western blot, cyclin A expression; assay type: cell-based, Human; details: HepG-2, 5 μM, 24 h
Procedure, shortened: (§1)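 HepG-2 seeded at 1 × 10^5 cells per mL, grown 24 h, then given 5 μM test compound for 24 h. Cells washed in ice-cold PBS, lysed, and spun at 10000g for 15 min at 4 °C. Protein measured by […], separated by SDS-PAGE and transferred to PVDF on ice for 3 h. Blocked in 5% skim milk/TBST for 1 h at 25 °C, primary antibody overnight at 4 °C, secondary 1 h at 25 °C. ECL detection, normalized to β-actin and expressed relative to control. Student's t test.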

[4] = test system: ferritin; assay: Western blot, ferritin expression; assay type: cell-based, Human; details: HepG-2, 5 μM, 24 h
Procedure, shortened: as §1

[5] = test system: HepG-2 cells; assay: Cell cycle distribution analysis; assay type: cell-based, Human; details: HepG-2, 5 μM, 24 h
Procedure, shortened: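 HepG-2 seeded at 1 × 10^5 cells per mL, settled 12 h at 37 °C in 5% CO2. Exposed to 5 μM test compound for 24 h, washed with cold PBS (pH 7.4) and fixed in 75% EtOH for 12 h at −20 °C. Treated with RNase (2.5 mg mL−1), stained with propidium iodide for 0.5 h, then run on a flow cytometer, 10000 events per sample.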

[6] = test system: cyclin E; assay: Western blot, cyclin E expression; assay type: cell-based, Human; details: HepG-2, 5 μM, 24 h
Procedure, shortened: as §1

[7] = test system: Cdk 2; assay: Western blot, Cdk 2 expression; assay type: cell-based, Human; details: HepG-2, 5 μM, 24 h
Procedure, shortened: as §1

[8] = test system: HepG-2 cells; assay: Intracellular ROS measurements; assay type: cell-based, Human; details: HepG-2, 5 μM, 24 h
Procedure, shortened: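 Using a kit protocol, HepG-2 were incubated with 5 μM test compound in serum-free medium for 24 h at 37 °C. 2 μM H2DCF-DA was then added and cells washed with serum-free medium. Fluorescence measured by flow cytometry and expressed relative to untreated control.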

[9] = test system: transferrin receptor-1 (TfR1); assay: Western blot, TfR1 expression; assay type: cell-based, Human; details: HepG-2, 5 μM, 24 h
Procedure, shortened: as §1

[10] = test system: HepG-2 cells; assay: Cell apoptosis assay; assay type: cell-based, Human; details: HepG-2, 5 μM, 24 h
Procedure, shortened: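 HepG-2 (1 × 10^6 cells per mL) exposed to 5 μM test compound for 24 h at 37 °C in 5% CO2. Resuspended in binding buffer (140 mM NaCl, 2.5 mM CaCl2, 10 mM Hepes/NaOH, pH 7.4) and stained with Annexin V and PI for 20 min at room temperature using a kit protocol. Early and late apoptotic fractions measured by flow cytometry.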

Question: With CN(C)C(=S)NN=C(c1ccccc1)c1ccccn1 [L5, N,N-dimethyl-2-(phenyl(pyridin-2-yl)methylene)hydrazinecarbothioamide] as the compound, how does the IC50 ([1]; Homo sapiens, HepG2, 48 h) read?
Answer: 0.57 ± 0.04 µM

Question: And the “SI (selectivity indices)” value [1]?
Answer: 41.84

Question: And the IC50 ([2]; Homo sapiens, L02, 48 h)?
Answer: 23.9 ± 2 µM

Question: Which results are given for S=C(NN=C(c1ccccc1)c1ccccn1)NC1CCCCC1 [L4, N-Cyclohexyl-2-(phenyl(pyridin-2-yl)methylene)hydrazinecarbothioamide]?
Answer: IC50 ([1]; Homo sapiens, HepG2, 48 h): 1.32 ± 0.09 µM; SI (selectivity indices) [1]: 22.97; IC50 ([2]; Homo sapiens, L02, 48 h): 30.3 ± 2.16 µM

Question: Which results are given for [Cl][Ga]([Cl])[Cl] [GaCl3, reference compound]?
Answer: anticancer activity ([1]; 50 μM): not observed; IC50 ([1]; HepG-2 cells, 48 h, MTT): > 50 µM; IC50 ([2]; LO2 normal cells, 48 h, MTT): > 50 µM

Question: Which IC50 ([1]; Homo sapiens, HepG2, 48 h) does the source give for CCNC(=S)NN=C(c1ccccc1)c1ccccn1 [L3, N-Ethyl-2-(phenyl(pyridin-2-yl)methylene)hydrazinecarbothioamide] here?
Answer: 2.43 ± 0.1 µM

Question: What about the “SI (selectivity indices)” value [1] of the same compound?
Answer: 13.57

Question: What about the IC50 ([2]; Homo sapiens, L02, 48 h) of the same compound?
Answer: 33 ± 3.64 µM

Question: Which results are given for CNC(=S)NN=C(c1ccccc1)c1ccccn1 [L2, N-Methyl-2-(phenyl(pyridin-2-yl)methylene)hydrazinecarbothioamide]?
Answer: IC50 ([1]; Homo sapiens, HepG2, 48 h): 4.56 ± 0.11 µM; SI (selectivity indices) [1]: 7.84; IC50 ([2]; Homo sapiens, L02, 48 h): 35.8 ± 2.19 µM

Question: How did the “cyclin A expression level” value [3] turn out when CN(C(=S)NN=C(c1ccccc1)c1ccccn1)C1CCCCC1 [L6, N-Cyclohexyl-N-methyl-2-(phenyl(pyridin-2-yl)methylene)hydrazinecarbothioamide] was run?
Answer: significant (p < 0.05) decreased

Question: What about the IC50 ([1]; Homo sapiens, HepG2, 48 h) of the same compound?
Answer: 0.32 ± 0.02 µM

Question: And the “SI (selectivity indices)” value [1]?
Answer: 36.06

Question: What about the “expression of ferritin relative to the control group” value [4] of the same compound?
Answer: 0.72 fold

Question: What about the “G1 phase cell proportion” value [5] of the same compound?
Answer: increase

Question: And the “percentage of G2 phase cells compared to the vehicle-treated control” value [5]?
Answer: reduced

Question: What about the “cyclin E expression level” value [6] of the same compound?
Answer: significant (p < 0.05) decreased

Question: What about the “Cdk 2 expression level” value [7] of the same compound?
Answer: significant (p < 0.05) decreased

Question: What about the IC50 ([2]; Homo sapiens, L02, 48 h) of the same compound?
Answer: 11.5 ± 0.54 µM

Question: What about the “percentage of intracellular ROS level relative to the control” value [8] of the same compound?
Answer: 17.12%

Question: And the “expression of TfR1 compared to the vehicle-treated control” value [9]?
Answer: about 1.43 fold

Question: And the “percentage of early apoptosis and late apoptosis relative to the control” value [10]?
Answer: 24.87%

Question: CCNC1=N[N+]2=C(c3ccccc3)c3cccc[n+]3[Ga-2]2([Cl])([Cl])[S]1 [C3, Dichlorido[N-ethyl-2-(phenyl(pyridin-2-yl)methylene)hydrazinecarbothioamide-N,N,S]-gallium(III)] was tested. Which IC50 ([1]; HepG-2 cells, 48 h, MTT) did it give?
Answer: 1.23 ± 0.09 µM

Question: What about the IC50 ([2]; LO2 normal cells, 48 h, MTT) of the same compound?
Answer: 26.6 ± 3.86 µM

Question: With CNC1=N[N+]2=C(c3ccccc3)c3cccc[n+]3[Ga-2]2([Cl])([Cl])[S]1 [C2, Dichlorido[N-methyl-2-(phenyl(pyridin-2-yl)methylene)hydrazinecarbothioamide-N,N,S]-gallium(III)] as the compound, how does the IC50 ([1]; HepG-2 cells, 48 h, MTT) read?
Answer: 2.76 ± 0.39 µM

Question: And the IC50 ([2]; LO2 normal cells, 48 h, MTT)?
Answer: 25.8 ± 2.93 µM

Question: What does the source list for NC(=S)NN=C(c1ccccc1)c1ccccn1 [L1, 2-(Phenyl(pyridin-2-yl)methylene)hydrazinecarbothioamide]?
Answer: IC50 ([1]; Homo sapiens, HepG2, 48 h): 11.3 ± 0.21 µM; SI (selectivity indices) [1]: 3.84; IC50 ([2]; Homo sapiens, L02, 48 h): 43.6 ± 2.84 µM

Question: Which results are given for NC1=N[N+]2=C(c3ccccc3)c3cccc[n+]3[Ga-2]2([Cl])([Cl])[S]1 [C1, Dichlorido[2-(phenyl(pyridin-2-yl)methylene)hydrazinecarbothioamide-N,N′,S]gallium(III)]?
Answer: IC50 ([1]; HepG-2 cells, 48 h, MTT): 5.75 ± 0.54 µM; IC50 ([2]; LO2 normal cells, 48 h, MTT): 33.8 ± 2.13 µM

Question: Which results are given for [Cl][Ga-2]12([Cl])[S]C(NC3CCCCC3)=N[N+]1=C(c1ccccc1)c1cccc[n+]12 [C4, Dichlorido[N-cyclohexyl-2-(phenyl(pyridin-2-yl)methylene)hydrazinecarbothioamide-N,N,S]-gallium(III)]?
Answer: IC50 ([1]; HepG-2 cells, 48 h, MTT): 0.97 ± 0.02 µM; IC50 ([2]; LO2 normal cells, 48 h, MTT): 20.4 ± 1.13 µM

Question: Which results are given for N.N.[Cl][Pt][Cl] [Cisplatin, reference compound]?
Answer: IC50 ([1]; HepG-2 cells, 48 h, MTT): 22.4 ± 2.21 µM; IC50 ([2]; LO2 normal cells, 48 h, MTT): 21.3 ± 2.35 µM

— PMC9053741 (RSC Advances, 2020)
